The source made the active and inactive calls. The rule behind the calls is not given here.
Legend:
[1] = Metabolic stability in human serum assessed as full length product remaining after 10 mins by HPLC; assay type: ADME, cell-free; settings: read-out: Stability
Procedure, shortened: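 About 0.5 A260 units compound in 1% human serum in PBS, 37 °C; aliquot taken at 10 min, analysed by anion-exchange HPLC for percent intact full-length product.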

[2] = organism: Homo sapiens; assay: Ratio of human TLR7 activity to human TLR8 activity
Procedure, shortened: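 TLR7/TLR8 ratio computed from fold NF-κB (SEAP reporter) activation in HEK293 cells stably expressing human TLR7 versus TLR8, compounds at 50 μg/mL, 18 h exposure; representative of three independent experiments.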

[3] = system: Splenocyte; assay: Immunomodulatory activity in C57BL/6 mouse splenocytes bearing TLR7 receptor assessed as IL6 release at 100 ug/ml after 24 hrs by ELISA; assay type: functional, cell-based
Procedure, shortened: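 C57BL/6 splenocytes in RPMI 1640 with 10% FBS, penicillin/streptomycin, 2 mM L-glutamine, plated at 5 × 10^6 cells/mL; compounds in PBS added, 37 °C for 24 h. Supernatant IL-12 and IL-6 by ELISA; representative of three independent experiments.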

[4] = biological target: T1, Toll-like receptor 9 (Mus musculus) (UniProt Q9EQU3); assay: Activation of mouse TLR9 expressed in HEK293 assessed as induction of NF-kappaB activity reporter gene assay; assay type: cell-based
T1 sequence (whole entry): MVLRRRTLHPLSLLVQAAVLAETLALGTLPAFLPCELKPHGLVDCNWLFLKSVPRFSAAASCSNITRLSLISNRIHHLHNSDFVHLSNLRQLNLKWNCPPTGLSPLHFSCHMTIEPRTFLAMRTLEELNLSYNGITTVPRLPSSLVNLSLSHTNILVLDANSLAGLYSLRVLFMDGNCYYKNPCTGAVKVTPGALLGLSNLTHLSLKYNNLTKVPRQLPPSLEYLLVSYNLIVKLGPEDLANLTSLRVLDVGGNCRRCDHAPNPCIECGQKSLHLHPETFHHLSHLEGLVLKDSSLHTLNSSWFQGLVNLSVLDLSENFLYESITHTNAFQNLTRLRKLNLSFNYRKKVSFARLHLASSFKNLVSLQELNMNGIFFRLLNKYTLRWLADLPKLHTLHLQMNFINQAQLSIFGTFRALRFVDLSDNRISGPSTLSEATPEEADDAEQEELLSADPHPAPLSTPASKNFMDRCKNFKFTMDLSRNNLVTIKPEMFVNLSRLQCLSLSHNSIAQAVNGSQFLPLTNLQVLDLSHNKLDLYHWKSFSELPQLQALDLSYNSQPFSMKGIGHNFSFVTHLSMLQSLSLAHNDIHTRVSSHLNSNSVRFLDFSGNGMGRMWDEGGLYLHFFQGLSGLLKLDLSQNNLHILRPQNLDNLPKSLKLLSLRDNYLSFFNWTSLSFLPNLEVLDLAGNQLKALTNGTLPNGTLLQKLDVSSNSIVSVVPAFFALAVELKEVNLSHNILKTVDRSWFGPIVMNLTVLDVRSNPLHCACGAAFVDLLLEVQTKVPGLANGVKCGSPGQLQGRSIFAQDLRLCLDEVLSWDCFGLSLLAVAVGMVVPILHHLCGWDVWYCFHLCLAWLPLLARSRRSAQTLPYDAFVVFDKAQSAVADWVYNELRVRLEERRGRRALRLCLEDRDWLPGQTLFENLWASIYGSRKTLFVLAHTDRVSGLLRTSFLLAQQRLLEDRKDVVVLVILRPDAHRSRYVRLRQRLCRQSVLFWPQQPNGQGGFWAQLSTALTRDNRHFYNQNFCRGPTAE

| Compound | remaining at 10 min [1] | Ratio [2] | Activity [3] | Activity [4] |
| --- | --- | --- | --- | --- |
| Nc1ccn([C@@H]2O[C@H](COP(=O)(S)O[C@H]3[C@@H](O)[C@H](n4cnc5c(N)ncnc54)O[C@@H]3CO)[C@@H](OP(=O)(S)OC[C@H]3O[C@@H](n4ccc(=O)[nH]c4=O)[C@H](O)[C@@H]3OP(=O)(S)OC[C@H]3O[C@@H](n4ccc(=O)[nH]c4=O)[C@H](O)[C@@H]3OP(=O)(S)OC[C@H]3O[C@@H](n4ccc5c(=O)[nH]c(N)nc54)[C@H](O)[C@@H]3OP(=O)(S)OC[C@H]3O[C@@H](n4cnc5c(N)ncnc54)[C@H](O)[C@@H]3OP(=O)(S)OC[C@H]3O[C@@H](n4ccc(N)nc4=O)[C@H](O)[C@@H]3OP(=O)(S)OC[C@H]3O[C@@H](n4ccc(=O)[nH]c4=O)[C@H](O)[C@@H]3OP(=O)(S)OC[C@H]3O[C@@H](n4ccc(=O)[nH]c4=O)[C@H](O)[C@@H]3OP(=O)(S)OC[C@H]3O[C@@H](n4ccc5c(=O)[nH]c(N)nc54)[C@H](O)[C@@H]3OP(=O)(S)OC[C@H]3O[C@@H](n4cnc5c(N)ncnc54)[C@H](O)[C@@H]3OP(=O)(S)OCC(O)COP(=O)(S)O[C@H]3[C@@H](O)[C@H](n4cnc5c(N)ncnc54)O[C@@H]3COP(=O)(S)O[C@H]3[C@@H](O)[C@H](n4ccc5c(=O)[nH]c(N)nc54)O[C@@H]3COP(=O)(S)O[C@H]3[C@@H](O)[C@H](n4ccc(=O)[nH]c4=O)O[C@@H]3COP(=O)(S)O[C@H]3[C@@H](O)[C@H](n4ccc(=O)[nH]c4=O)O[C@@H]3COP(=O)(S)O[C@H]3[C@@H](O)[C@H](n4ccc(N)nc4=O)O[C@@H]3COP(=O)(S)O[C@H]3[C@@H](O)[C@H](n4cnc5c(N)ncnc54)O[C@@H]3COP(=O)(S)O[C@H]3[C@@H](O)[C@H](n4ccc5c(=O)[nH]c(N)nc54)O[C@@H]3COP(=O)(S)O[C@H]3[C@@H](O)[C@H](n4ccc(=O)[nH]c4=O)O[C@@H]3COP(=O)(S)O[C@H]3[C@@H](O)[C@H](n4ccc(=O)[nH]c4=O)O[C@@H]3COP(=O)(S)O[C@H]3[C@@H](O)[C@H](n4ccc(N)nc4=O)O[C@@H]3COP(=O)(S)O[C@H]3[C@@H](O)[C@H](n4cnc5c(N)ncnc54)O[C@@H]3CO)[C@H]2O)c(=O)n1 (some centres not stated) | 87% | 6.5 | Active | inactive |
| Nc1ccn([C@@H]2O[C@H](COP(=O)(S)O[C@H]3[C@@H](O)[C@H](n4ccc5c(=O)[nH]c(N)nc54)O[C@@H]3COP(=O)(S)O[C@H]3[C@@H](O)[C@H](n4cnc5c(N)ncnc54)O[C@@H]3COP(=O)(S)O[C@H]3[C@@H](O)[C@H](n4cnc5c(N)ncnc54)O[C@@H]3COP(=O)(S)O[C@H]3[C@@H](O)[C@H](n4ccc5c(=O)[nH]c(N)nc54)O[C@@H]3COP(=O)(S)O[C@H]3[C@@H](O)[C@H](n4ccc(=O)[nH]c4=O)O[C@@H]3COP(=O)(S)O[C@H]3[C@@H](O)[C@H](n4ccc(=O)[nH]c4=O)O[C@@H]3COP(=O)(S)O[C@H]3[C@@H](O)[C@H](n4cnc5c(N)ncnc54)O[C@@H]3COP(=O)(S)O[C@H]3[C@@H](O)[C@H](n4cnc5c(N)ncnc54)O[C@@H]3CO)[C@@H](OP(=O)(S)OC[C@H]3O[C@@H](n4ccc(=O)[nH]c4=O)[C@H](O)[C@@H]3OP(=O)(S)OC[C@H]3O[C@@H](n4ccc5c(=O)[nH]c(N)nc54)[C@H](O)[C@@H]3OP(=O)(S)OCC(O)COP(=O)(S)O[C@H]3[C@@H](O)[C@H](n4ccc5c(=O)[nH]c(N)nc54)O[C@@H]3COP(=O)(S)O[C@H]3[C@@H](O)[C@H](n4ccc(=O)[nH]c4=O)O[C@@H]3COP(=O)(S)O[C@H]3[C@@H](O)[C@H](n4ccc(N)nc4=O)O[C@@H]3COP(=O)(S)O[C@H]3[C@@H](O)[C@H](n4ccc5c(=O)[nH]c(N)nc54)O[C@@H]3COP(=O)(S)O[C@H]3[C@@H](O)[C@H](n4cnc5c(N)ncnc54)O[C@@H]3COP(=O)(S)O[C@H]3[C@@H](O)[C@H](n4cnc5c(N)ncnc54)O[C@@H]3COP(=O)(S)O[C@H]3[C@@H](O)[C@H](n4ccc5c(=O)[nH]c(N)nc54)O[C@@H]3COP(=O)(S)O[C@H]3[C@@H](O)[C@H](n4ccc(=O)[nH]c4=O)O[C@@H]3COP(=O)(S)O[C@H]3[C@@H](O)[C@H](n4ccc(=O)[nH]c4=O)O[C@@H]3COP(=O)(S)O[C@H]3[C@@H](O)[C@H](n4cnc5c(N)ncnc54)O[C@@H]3COP(=O)(S)O[C@H]3[C@@H](O)[C@H](n4cnc5c(N)ncnc54)O[C@@H]3CO)[C@H]2O)c(=O)n1 (some centres not stated) | 76% | 19.6 | Active | inactive |
| Nc1ccn([C@@H]2O[C@H](COP(=O)(S)O[C@H]3[C@@H](O)[C@H](n4ccc(N)nc4=O)O[C@@H]3COP(=O)(S)O[C@H]3[C@@H](O)[C@H](n4cnc5c(N)ncnc54)O[C@@H]3COP(=O)(S)O[C@H]3[C@@H](O)[C@H](n4ccc5c(=O)[nH]c(N)nc54)O[C@@H]3COP(=O)(S)O[C@H]3[C@@H](O)[C@H](n4ccc(=O)[nH]c4=O)O[C@@H]3COP(=O)(S)O[C@H]3[C@@H](O)[C@H](n4ccc(=O)[nH]c4=O)O[C@@H]3COP(=O)(S)O[C@H]3[C@@H](O)[C@H](n4ccc(N)nc4=O)O[C@@H]3COP(=O)(S)O[C@H]3[C@@H](O)[C@H](n4cnc5c(N)ncnc54)O[C@@H]3CO)[C@@H](OP(=O)(S)OC[C@H]3O[C@@H](n4ccc(=O)[nH]c4=O)[C@H](O)[C@@H]3OP(=O)(S)OC[C@H]3O[C@@H](n4ccc(=O)[nH]c4=O)[C@H](O)[C@@H]3OP(=O)(S)OC[C@H]3O[C@@H](n4ccc(=O)[nH]c4=O)[C@H](O)[C@@H]3OP(=O)(S)OCC(O)COP(=O)(S)O[C@H]3[C@@H](O)[C@H](n4ccc(=O)[nH]c4=O)O[C@@H]3COP(=O)(S)O[C@H]3[C@@H](O)[C@H](n4ccc(=O)[nH]c4=O)O[C@@H]3COP(=O)(S)O[C@H]3[C@@H](O)[C@H](n4ccc(=O)[nH]c4=O)O[C@@H]3COP(=O)(S)O[C@H]3[C@@H](O)[C@H](n4ccc(N)nc4=O)O[C@@H]3COP(=O)(S)O[C@H]3[C@@H](O)[C@H](n4ccc(N)nc4=O)O[C@@H]3COP(=O)(S)O[C@H]3[C@@H](O)[C@H](n4cnc5c(N)ncnc54)O[C@@H]3COP(=O)(S)O[C@H]3[C@@H](O)[C@H](n4ccc5c(=O)[nH]c(N)nc54)O[C@@H]3COP(=O)(S)O[C@H]3[C@@H](O)[C@H](n4ccc(=O)[nH]c4=O)O[C@@H]3COP(=O)(S)O[C@H]3[C@@H](O)[C@H](n4ccc(=O)[nH]c4=O)O[C@@H]3COP(=O)(S)O[C@H]3[C@@H](O)[C@H](n4ccc(N)nc4=O)O[C@@H]3COP(=O)(S)O[C@H]3[C@@H](O)[C@H](n4cnc5c(N)ncnc54)O[C@@H]3CO)[C@H]2O)c(=O)n1 (some centres not stated) | 72% | 12.9 | Active | inactive |
